pIC50, pKi: −log10 of the molar value.
target: T1, Prostaglandin E2 receptor EP3 subtype (Homo sapiens, UniProt P43115); test: Binding affinity to EP3 receptor
T1 sequence (P43115 whole entry): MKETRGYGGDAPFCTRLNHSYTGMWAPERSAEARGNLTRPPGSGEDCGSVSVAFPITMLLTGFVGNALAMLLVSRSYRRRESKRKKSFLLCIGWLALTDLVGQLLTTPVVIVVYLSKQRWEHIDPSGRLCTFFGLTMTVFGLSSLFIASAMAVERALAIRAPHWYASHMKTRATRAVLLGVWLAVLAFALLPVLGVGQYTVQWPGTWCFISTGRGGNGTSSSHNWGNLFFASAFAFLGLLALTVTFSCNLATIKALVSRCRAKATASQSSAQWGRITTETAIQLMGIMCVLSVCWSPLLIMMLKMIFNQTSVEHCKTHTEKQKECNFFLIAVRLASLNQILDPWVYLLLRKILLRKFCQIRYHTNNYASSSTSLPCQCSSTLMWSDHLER

SMILES | pKi
CS(=O)(=O)c1cc(F)cc2c1c(C(=O)c1ccc(Cl)cc1)c1n2CCC[C@H]1CC(=O)O | < 4.67
CS(=O)(=O)c1cc(F)cc2c1c(C(=O)c1ccc(Cl)cc1)c1n2CCC[C@@H]1CC(=O)O | 5.30

target: T2, Prostaglandin D2 receptor 2 (Homo sapiens, UniProt Q9Y5Y4); test: Binding affinity to CRTH2 receptor
T2 sequence (Q9Y5Y4 whole entry): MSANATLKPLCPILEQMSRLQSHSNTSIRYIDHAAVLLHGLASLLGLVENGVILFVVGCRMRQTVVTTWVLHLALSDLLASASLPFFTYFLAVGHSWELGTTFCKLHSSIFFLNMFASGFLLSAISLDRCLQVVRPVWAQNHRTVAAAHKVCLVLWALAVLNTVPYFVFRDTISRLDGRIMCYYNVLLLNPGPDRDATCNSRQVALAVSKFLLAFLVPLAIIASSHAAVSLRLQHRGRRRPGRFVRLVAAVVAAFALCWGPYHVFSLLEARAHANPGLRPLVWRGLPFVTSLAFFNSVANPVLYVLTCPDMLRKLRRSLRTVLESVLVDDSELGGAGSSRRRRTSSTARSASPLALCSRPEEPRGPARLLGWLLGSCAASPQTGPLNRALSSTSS

SMILES | pKi
CS(=O)(=O)c1cc(F)cc2c1c(C(=O)c1ccc(Cl)cc1)c1n2CCC[C@@H]1CC(=O)O | 4.72

target: T3, Thromboxane A2 receptor (Homo sapiens, UniProt P21731); test: Binding affinity to human recombinant TP receptor by radioligand competition binding assay
T3 sequence (P21731 whole entry): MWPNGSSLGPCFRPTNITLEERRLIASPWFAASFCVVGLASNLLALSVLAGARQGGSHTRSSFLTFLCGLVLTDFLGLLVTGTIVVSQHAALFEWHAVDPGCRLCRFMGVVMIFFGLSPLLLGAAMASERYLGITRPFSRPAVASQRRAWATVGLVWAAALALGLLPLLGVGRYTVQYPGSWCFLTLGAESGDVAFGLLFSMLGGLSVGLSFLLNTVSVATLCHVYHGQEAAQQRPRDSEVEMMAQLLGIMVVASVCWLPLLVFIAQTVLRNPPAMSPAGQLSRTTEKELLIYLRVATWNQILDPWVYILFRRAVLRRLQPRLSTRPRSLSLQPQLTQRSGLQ
Procedure, shortened: (§1)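 Radioligand competition binding on recombinant human receptors, DP1 or thromboxane TP receptor; Ki values reported.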

SMILES | pKi
CS(=O)(=O)c1cc(F)cc2c1c(Sc1ccc(Cl)cc1F)c1n2CCC1CC(=O)O (stereo unspecified) | 6.70
CCC(CC)c1cc(F)cc2c1c(Sc1ccc(Cl)cc1)c1n2CCC1CC(=O)O (stereo unspecified) | 6.44
O=C(O)CC1CCn2c1c(Sc1ccc(Cl)cc1)c1c(Br)cc(F)cc12 (stereo unspecified) | 7.77
CC(C)C(O)c1cc(F)cc2c1c(Sc1ccc(Cl)cc1)c1n2CCC1CC(=O)O (stereo unspecified) | 6.32
CC(O)c1cc(F)cc2c1c(Sc1ccc(Cl)cc1)c1n2CCC1CC(=O)O (stereo unspecified) | 6.56
CS(=O)(=O)c1cc(F)cc2c1c(-c1cccc(-c3ccccc3)c1)c1n2CCC1CC(=O)O (stereo unspecified) | 6.51
CCS(=O)(=O)c1cc(F)cc2c1c(Sc1ccc(Cl)cc1)c1n2CCC1CC(=O)O (stereo unspecified) | 6.60
CS(=O)(=O)c1cc(F)cc2c1c(C(=O)c1ccc(Cl)cc1)c1n2CCC1CC(=O)O (stereo unspecified) | 5.16
CC(=O)c1cc(F)cc2c1c(Sc1ccc(Cl)cc1)c1n2CCC1CC(=O)O (stereo unspecified) | 6.17
CS(=O)(=O)c1cc(F)cc2c1c(Cc1ccc(Cl)cc1)c1n2CCC1CC(=O)O (stereo unspecified) | 7.93
CS(=O)(=O)c1cc(F)cc2c1c(C(=O)c1ccc(Cl)cc1)c1n2CCC[C@H]1CC(=O)O | 5.15
CS(=O)(=O)c1cc(F)cc2c1c(C(=O)c1ccc(Cl)cc1)c1n2CCC[C@@H]1CC(=O)O | 6.77

target: Prostaglandin F2-alpha receptor (Homo sapiens, UniProt P43088); test: Binding affinity to FP receptor
Sequence (P43088 whole entry): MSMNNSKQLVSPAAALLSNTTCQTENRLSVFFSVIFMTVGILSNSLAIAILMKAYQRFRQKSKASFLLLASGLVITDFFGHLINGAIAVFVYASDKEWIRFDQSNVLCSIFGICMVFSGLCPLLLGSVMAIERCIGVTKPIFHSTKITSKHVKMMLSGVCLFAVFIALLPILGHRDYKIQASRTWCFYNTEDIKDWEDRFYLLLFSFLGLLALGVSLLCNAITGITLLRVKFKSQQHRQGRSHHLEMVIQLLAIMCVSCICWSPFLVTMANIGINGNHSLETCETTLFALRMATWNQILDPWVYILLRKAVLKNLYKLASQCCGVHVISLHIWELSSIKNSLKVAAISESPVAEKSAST

SMILES | pKi
CS(=O)(=O)c1cc(F)cc2c1c(C(=O)c1ccc(Cl)cc1)c1n2CCC[C@H]1CC(=O)O | < 4.61
CS(=O)(=O)c1cc(F)cc2c1c(C(=O)c1ccc(Cl)cc1)c1n2CCC[C@@H]1CC(=O)O | 4.68

target: Prostacyclin receptor (Homo sapiens, UniProt P43119); test: Binding affinity to IP receptor
Sequence (P43119 whole entry): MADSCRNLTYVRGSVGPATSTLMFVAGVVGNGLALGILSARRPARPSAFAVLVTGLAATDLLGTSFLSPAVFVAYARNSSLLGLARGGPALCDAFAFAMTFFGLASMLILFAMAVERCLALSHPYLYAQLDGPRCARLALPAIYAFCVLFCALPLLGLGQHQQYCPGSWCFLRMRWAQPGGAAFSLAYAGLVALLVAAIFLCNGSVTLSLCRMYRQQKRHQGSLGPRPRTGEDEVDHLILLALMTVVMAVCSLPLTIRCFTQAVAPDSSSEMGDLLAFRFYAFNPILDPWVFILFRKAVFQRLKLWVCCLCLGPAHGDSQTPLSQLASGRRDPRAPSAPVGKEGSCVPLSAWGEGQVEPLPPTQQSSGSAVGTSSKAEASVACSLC

SMILES | pKi
CS(=O)(=O)c1cc(F)cc2c1c(C(=O)c1ccc(Cl)cc1)c1n2CCC[C@H]1CC(=O)O | < 4.65
CS(=O)(=O)c1cc(F)cc2c1c(C(=O)c1ccc(Cl)cc1)c1n2CCC[C@@H]1CC(=O)O | < 4.67

target: T4, Prostaglandin E2 receptor EP1 subtype (Homo sapiens, UniProt P34995); test: Binding affinity to EP1 receptor
T4 sequence (P34995 whole entry): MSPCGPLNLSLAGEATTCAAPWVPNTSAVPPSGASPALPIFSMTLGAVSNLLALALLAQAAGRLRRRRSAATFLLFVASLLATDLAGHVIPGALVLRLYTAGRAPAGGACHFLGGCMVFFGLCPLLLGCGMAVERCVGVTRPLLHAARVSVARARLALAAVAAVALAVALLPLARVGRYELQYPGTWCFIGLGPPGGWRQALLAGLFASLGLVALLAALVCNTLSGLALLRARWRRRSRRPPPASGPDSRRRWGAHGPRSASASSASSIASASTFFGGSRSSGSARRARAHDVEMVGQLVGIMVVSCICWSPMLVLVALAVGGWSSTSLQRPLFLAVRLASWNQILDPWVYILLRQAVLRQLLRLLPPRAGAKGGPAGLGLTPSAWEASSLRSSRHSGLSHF

SMILES | pKi
CS(=O)(=O)c1cc(F)cc2c1c(C(=O)c1ccc(Cl)cc1)c1n2CCC[C@H]1CC(=O)O | 5.66
CS(=O)(=O)c1cc(F)cc2c1c(C(=O)c1ccc(Cl)cc1)c1n2CCC[C@@H]1CC(=O)O | 6.85

target: Prostaglandin E2 receptor EP2 subtype (Homo sapiens, UniProt P43116); test: Binding affinity to EP2 receptor
Sequence (P43116 whole entry): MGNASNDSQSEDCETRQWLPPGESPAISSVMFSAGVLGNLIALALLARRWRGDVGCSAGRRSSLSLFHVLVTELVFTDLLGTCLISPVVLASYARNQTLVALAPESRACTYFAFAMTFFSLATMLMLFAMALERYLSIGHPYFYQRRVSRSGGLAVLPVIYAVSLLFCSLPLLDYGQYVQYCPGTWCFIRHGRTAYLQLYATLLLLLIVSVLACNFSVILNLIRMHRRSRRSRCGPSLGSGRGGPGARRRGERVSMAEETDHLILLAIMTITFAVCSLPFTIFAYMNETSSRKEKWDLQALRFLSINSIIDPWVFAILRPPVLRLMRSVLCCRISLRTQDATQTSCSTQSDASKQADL

SMILES | pKi
CS(=O)(=O)c1cc(F)cc2c1c(C(=O)c1ccc(Cl)cc1)c1n2CCC[C@H]1CC(=O)O | < 4.53
CS(=O)(=O)c1cc(F)cc2c1c(C(=O)c1ccc(Cl)cc1)c1n2CCC[C@@H]1CC(=O)O | 5.47

target: not listed separately; test: Binding affinity to human recombinant PGD2 receptor subtype 1 by radioligand competition binding assay; procedure, shortened: as §1

SMILES | pKi
CS(=O)(=O)c1cc(F)cc2c1c(Sc1ccc(Cl)cc1F)c1n2CCC1CC(=O)O (stereo unspecified) | 8.46
CCC(CC)c1cc(F)cc2c1c(Sc1ccc(Cl)cc1)c1n2CCC1CC(=O)O (stereo unspecified) | 8.09
O=C(O)CC1CCn2c1c(Sc1ccc(Cl)cc1)c1c(Br)cc(F)cc12 (stereo unspecified) | 8.11
CC(C)C(O)c1cc(F)cc2c1c(Sc1ccc(Cl)cc1)c1n2CCC1CC(=O)O (stereo unspecified) | 8.10
CC(O)c1cc(F)cc2c1c(Sc1ccc(Cl)cc1)c1n2CCC1CC(=O)O (stereo unspecified) | 8.60
CS(=O)(=O)c1cc(F)cc2c1c(-c1cccc(-c3ccccc3)c1)c1n2CCC1CC(=O)O (stereo unspecified) | 8.77
CCS(=O)(=O)c1cc(F)cc2c1c(Sc1ccc(Cl)cc1)c1n2CCC1CC(=O)O (stereo unspecified) | 8.64
CS(=O)(=O)c1cc(F)cc2c1c(C(=O)c1ccc(Cl)cc1)c1n2CCC1CC(=O)O (stereo unspecified) | 8.16
CC(=O)c1cc(F)cc2c1c(Sc1ccc(Cl)cc1)c1n2CCC1CC(=O)O (stereo unspecified) | 8.44
CS(=O)(=O)c1cc(F)cc2c1c(Cc1ccc(Cl)cc1)c1n2CCC1CC(=O)O (stereo unspecified) | 9.30
CS(=O)(=O)c1cc(F)cc2c1c(C(=O)c1ccc(Cl)cc1)c1n2CCC[C@H]1CC(=O)O | 7.44
CS(=O)(=O)c1cc(F)cc2c1c(C(=O)c1ccc(Cl)cc1)c1n2CCC[C@@H]1CC(=O)O | 9.00

tested on: not listed separately; test: Antagonist activity at PGD2 subtype 1 in human platelet rich plasma assessed as inhibition of PGD2-induced accumulation of cAMP; format: functional
Procedure, shortened: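 Blood from normal human volunteers; PRP prepared by centrifugation at 150g for 15 min. IBMX added (2 mM final) to block cAMP degradation. PRP samples preincubated 10 min at 37 °C with increasing compound concentrations in DMSO before PGD2 challenge. Reaction stopped with ethanol to lyse cells and extract cAMP. IC50 reported.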

SMILES | pIC50
CS(=O)(=O)c1cc(F)cc2c1c(Sc1ccc(Cl)cc1F)c1n2CCC1CC(=O)O (stereo unspecified) | 7.49
CCC(CC)c1cc(F)cc2c1c(Sc1ccc(Cl)cc1)c1n2CCC1CC(=O)O (stereo unspecified) | 7.67
CC(C)C(O)c1cc(F)cc2c1c(Sc1ccc(Cl)cc1)c1n2CCC1CC(=O)O (stereo unspecified) | 6.29
CC(O)c1cc(F)cc2c1c(Sc1ccc(Cl)cc1)c1n2CCC1CC(=O)O (stereo unspecified) | 7.25
CS(=O)(=O)c1cc(F)cc2c1c(-c1cccc(-c3ccccc3)c1)c1n2CCC1CC(=O)O (stereo unspecified) | 7.50
CCS(=O)(=O)c1cc(F)cc2c1c(Sc1ccc(Cl)cc1)c1n2CCC1CC(=O)O (stereo unspecified) | 7.47
CC(=O)c1cc(F)cc2c1c(Sc1ccc(Cl)cc1)c1n2CCC1CC(=O)O (stereo unspecified) | 7.00
CS(=O)(=O)c1cc(F)cc2c1c(Cc1ccc(Cl)cc1)c1n2CCC1CC(=O)O (stereo unspecified) | 8.33
CS(=O)(=O)c1cc(F)cc2c1c(C(=O)c1ccc(Cl)cc1)c1n2CCC[C@@H]1CC(=O)O | 8.34

target: Prostaglandin E2 receptor EP4 subtype (Homo sapiens, UniProt P35408); test: Binding affinity to EP4 receptor
Sequence (P35408 whole entry): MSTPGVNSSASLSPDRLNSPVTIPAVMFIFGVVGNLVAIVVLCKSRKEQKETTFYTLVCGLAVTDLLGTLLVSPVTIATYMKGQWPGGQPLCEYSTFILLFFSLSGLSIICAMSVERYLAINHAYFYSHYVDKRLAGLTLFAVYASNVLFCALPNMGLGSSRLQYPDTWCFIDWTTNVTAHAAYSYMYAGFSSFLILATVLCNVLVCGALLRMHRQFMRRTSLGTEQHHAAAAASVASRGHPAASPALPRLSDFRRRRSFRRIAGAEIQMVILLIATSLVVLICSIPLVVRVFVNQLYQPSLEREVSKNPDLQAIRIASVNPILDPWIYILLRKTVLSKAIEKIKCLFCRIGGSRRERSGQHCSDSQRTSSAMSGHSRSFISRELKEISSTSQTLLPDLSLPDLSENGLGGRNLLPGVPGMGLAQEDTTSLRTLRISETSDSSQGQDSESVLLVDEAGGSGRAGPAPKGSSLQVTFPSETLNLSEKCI

SMILES | pKi
CS(=O)(=O)c1cc(F)cc2c1c(C(=O)c1ccc(Cl)cc1)c1n2CCC[C@H]1CC(=O)O | < 4.79
CS(=O)(=O)c1cc(F)cc2c1c(C(=O)c1ccc(Cl)cc1)c1n2CCC[C@@H]1CC(=O)O | < 4.78
